Reference: ChEMBL document CHEMBL4011658 (J Med Chem, 2017)
Values after ≈ are worked out from the molar mass of the structure shown. Active and inactive are the calls of the source. The rule behind the calls is not given here. Residues, ends and D or L forms follow the SMILES beside them. *: point of attachment. Boc = CC(C)(C)OC(=O)*; NHBn = c1ccc(CN*)cc1

Legend:
Staphylococcus aureus [1] = assay: Antibacterial activity against methicillin-resistant Staphylococcus aureus ATCC 33591 after 16 to 20 hrs by alamar blue dye based CLSI method; format: functional
[2] = Selectivity index, ratio of cytotoxicity against human SKOV3 cells to IC50 for Staphylococcus aureus ATCC 29213; format: toxicity, cell-based; conditions: read-out: Selectivity Index
How it was run: (§1)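 Selectivity index is the ratio CTX/IC50. For CTX, cells were seeded at 25 000 per well and grown 24 h, then exposed to peptide up to 10 μg/mL for 48 h, with viability by neutral red uptake. […] The inoculum was 5 × 10^5 CFU/mL, with OD530 read before and after incubation.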

[3] = Selectivity index, ratio of cytotoxicity against pig LLC-PK1 cells to IC50 for Staphylococcus aureus ATCC 29213; format: toxicity, cell-based; conditions: read-out: Selectivity Index; how it was run: as §1
Aspergillus = assay: Antifungal activity against Aspergillus; format: functional
[4] = Selectivity index, ratio of cytotoxicity against human BT549 cells to IC50 for Cryptococcus neoformans ATCC 90113; format: toxicity, cell-based; conditions: read-out: Selectivity Index
[5] = Selectivity index, ratio of cytotoxicity against pig LLC-PK1 cells to IC50 for Cryptococcus neoformans ATCC 90113; format: toxicity, cell-based; conditions: read-out: Selectivity Index
Escherichia coli = assay: Antibacterial activity against Escherichia coli ATCC 35218 after 16 to 20 hrs by alamar blue dye based CLSI method; format: functional
[6] = Selectivity index, ratio of cytotoxicity against human SKOV3 cells to IC50 for Cryptococcus neoformans ATCC 90113; format: toxicity, cell-based; conditions: read-out: Selectivity Index
SK-MEL = assay: Cytotoxicity against human SK-MEL cells assessed as reduction in cell viability after 48 hrs by neutral red uptake assay; format: cell-based
How it was run: (§2)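 Cells seeded at 25 000 per well and grown 24 h to confluence, then exposed to peptides up to 10 μg/mL for 48 h; viability by modified neutral red uptake; doxorubicin positive control, DMSO negative control.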

BT-549 = assay: Cytotoxicity against human BT549 cells assessed as reduction in cell viability after 48 hrs by neutral red uptake assay; format: cell-based; conditions: bt-549, 48 h; how it was run: as §2
SK-OV-3 = assay: Cytotoxicity against human SKOV3 cells assessed as reduction in cell viability after 48 hrs by neutral red uptake assay; format: cell-based; conditions: sk-ov-3, 48 h; how it was run: as §2
[7] = Selectivity index, ratio of cytotoxicity against human SK-MEL cells to IC50 for Cryptococcus neoformans ATCC 90113; format: toxicity, cell-based; conditions: read-out: Selectivity Index
Staphylococcus aureus [8] = assay: Antibacterial activity against Staphylococcus aureus ATCC 29213 after […] hrs by alamar blue dye based CLSI method; format: functional
[9] = Selectivity index, ratio of cytotoxicity against human SK-MEL cells to IC50 for Staphylococcus aureus ATCC 29213; format: toxicity, cell-based; conditions: read-out: Selectivity Index; how it was run: as §1
[10] = Selectivity index, ratio of cytotoxicity against African green monkey VERO cells to IC50 for Cryptococcus neoformans ATCC 90113; format: toxicity, cell-based; conditions: read-out: Selectivity Index
Candida = assay: Antifungal activity against Candida; format: functional
Vero = assay: Cytotoxicity against African green monkey Vero cells assessed as reduction in cell viability after 48 hrs by neutral red uptake assay; format: cell-based; conditions: chlorocebus sabaeus; how it was run: as §2
LLC-PK1 = assay: Cytotoxicity against pig LLC-PK1 cells assessed as reduction in cell viability after 48 hrs by neutral red uptake assay; format: cell-based, Sus scrofa; conditions: llc-pk1, 48 h; how it was run: as §2
[11] = Selectivity index, ratio of cytotoxicity against African green monkey VERO cells to IC50 for Staphylococcus aureus ATCC 29213; format: toxicity, cell-based; conditions: read-out: Selectivity Index; how it was run: as §1
[12] = Selectivity index, ratio of cytotoxicity against human BT549 cells to IC50 for Staphylococcus aureus ATCC 29213; format: toxicity, cell-based; conditions: read-out: Selectivity Index; how it was run: as §1
Cryptococcus neoformans [13] = assay: Antifungal activity against Cryptococcus neoformans ATCC 90113 after 70 to 74 hrs by alamar blue dye based CLSI method; format: functional
Cryptococcus neoformans [14] = assay: Antifungal activity against Cryptococcus neoformans ATCC 350 after 70 to 74 hrs by alamar blue dye based CLSI method; format: functional
[15] = Selectivity index, ratio of cytotoxicity against human SKOV3 cells to IC50 for methicillin-resistant Staphylococcus aureus ATCC 33591; format: toxicity, cell-based; conditions: read-out: Selectivity Index
How it was run: (§3)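 Selectivity index is the ratio CTX/IC50. For CTX, cells were seeded at 25 000 per well and grown 24 h, then given peptide up to 10 μg/mL for 48 h, with neutral red uptake read-out. […] OD530 was read before and after 16−20 h at 35 °C.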

[16] = Selectivity index, ratio of cytotoxicity against human BT549 cells to IC50 for methicillin-resistant Staphylococcus aureus ATCC 33591; format: toxicity, cell-based; conditions: read-out: Selectivity Index; how it was run: as §3
[17] = Selectivity index, ratio of cytotoxicity against pig LLC-PK1 cells to IC50 for methicillin-resistant Staphylococcus aureus ATCC 33591; format: toxicity, cell-based; conditions: read-out: Selectivity Index; how it was run: as §3
[18] = Selectivity index, ratio of cytotoxicity against human SK-MEL cells to IC50 for methicillin-resistant Staphylococcus aureus ATCC 33591; format: toxicity, cell-based; conditions: read-out: Selectivity Index; how it was run: as §3
[19] = Selectivity index, ratio of cytotoxicity against African green monkey VERO cells to IC50 for methicillin-resistant Staphylococcus aureus ATCC 33591; format: toxicity, cell-based; conditions: read-out: Selectivity Index; how it was run: as §3
Cryptococcus neoformans [20] = assay: Fungicidal activity against Cryptococcus neoformans ATCC 350 at 0.89 ug/ml after 4 hrs by time kill assay; format: functional
Cryptococcus neoformans [21] = assay: Fungicidal activity against Cryptococcus neoformans ATCC 350 at antifungal MIC after 4 hrs by time kill assay; format: functional
Cryptococcus neoformans [22] = assay: Induction of membrane permeabilization in Cryptococcus neoformans ATCC 350 after 1 hr using FITC labeled compound by confocal microscopic analysis; format: functional

Compound	IC50 (Staphylococcus aureus [1]) [mg/L]	MBC (Staphylococcus aureus [1]) [mg/L]	MIC (Staphylococcus aureus [1]) [mg/L]	selectivity ratio [2]	Activity (Aspergillus)	selectivity ratio [4]	selectivity ratio [5]	Activity (Escherichia coli)	selectivity ratio [6]	Activity (SK-MEL) [µg/mL]	Activity (BT-549) [µg/mL]	Activity (SK-OV-3) [µg/mL]	selectivity ratio [7]	selectivity ratio [10]	Activity (Candida)	Activity (Vero) [µg/mL]	Activity (LLC-PK1) [µg/mL]	IC50 (Cryptococcus neoformans [13]) [mg/L]	MFC (Cryptococcus neoformans [13]) [mg/L]	MIC (Cryptococcus neoformans [13]) [mg/L]	other results
CC(C)(C)OC(=O)N[C@@H](Cc1c[nH]c(-c2ccccc2)n1)C(=O)N[C@@H](Cc1c[nH]c2ccccc12)C(=O)N[C@@H](Cc1c[nH]c(-c2ccccc2)n1)C(=O)NCc1ccccc1	10.5 (≈ 12.8 µM)	> 20	> 20	> 1.3	inactive	> 7.1	> 7.1	inactive	> 7.1	> 10	> 10	> 10	> 7.1	> 7.1	inactive	> 10	> 10	1.4 (≈ 1.71 µM)	2.5 (≈ 3.05 µM)	2.5 (≈ 3.05 µM)	selectivity ratio [3]: > 1.3; IC50 (Staphylococcus aureus [8]): 7.6 mg/L (≈ 9.27 µM); MBC (Staphylococcus aureus [8]): > 20 mg/L; MIC (Staphylococcus aureus [8]): > 20 mg/L; selectivity ratio [9]: > 1.3; selectivity ratio [11]: > 1.3; selectivity ratio [12]: > 1.3
OC(Cn1cncn1)(Cn1cncn1)c1ccc(F)cc1F [FLUCONAZOLE]																					MIC (Cryptococcus neoformans [14]): 9.57 mg/L (≈ 31.2 µM)
COC(=O)[C@H](Cc1c[nH]c(-c2ccc(C(C)(C)C)cc2)n1)NC(=O)[C@H](Cc1c[nH]c2ccccc12)NC(=O)[C@@H](N)Cc1c[nH]c(-c2ccc(C(C)(C)C)cc2)n1	6.71 (≈ 8.86 µM)	> 20	> 20	> 2.3	inactive	> 12	> 12	inactive	> 12	> 10	> 10	> 10	> 12	> 12	inactive	> 10	> 10	0.83 (≈ 1.1 µM)	1.25 (≈ 1.65 µM)	1.25 (≈ 1.65 µM)	selectivity ratio [3]: > 2.3; selectivity ratio [15]: > 1.49; IC50 (Staphylococcus aureus [8]): 4.33 mg/L (≈ 5.72 µM); MBC (Staphylococcus aureus [8]): > 20 mg/L; MIC (Staphylococcus aureus [8]): 10 mg/L (≈ 13.2 µM); selectivity ratio [9]: > 2.3; selectivity ratio [16]: > 1.49; selectivity ratio [17]: > 1.49; selectivity ratio [18]: > 1.49; selectivity ratio [11]: > 2.3; selectivity ratio [12]: > 2.3; selectivity ratio [19]: > 1.49
N[C@@H](Cc1cnc[nH]1)C(=O)N[C@@H](Cc1c[nH]c2ccccc12)C(=O)N[C@@H](Cc1cnc[nH]1)C(=O)NCc1ccccc1 (H-His-Trp-His-NHBn)					inactive	> 1.2	> 1.2	inactive	> 1.2	> 10	> 10	> 10	> 1.2	> 1.2	inactive	> 10	> 10		10 (≈ 17.6 µM)	10 (≈ 17.6 µM)	
CC(C)(C)c1ccc(-c2nc(C[C@H](NC(=O)[C@H](Cc3c[nH]c4ccccc34)NC(=O)[C@@H](N)Cc3c[nH]c(-c4ccc(C(C)(C)C)cc4)n3)C(=O)NCc3ccccc3)c[nH]2)cc1	6.7 (≈ 8.05 µM)	> 20	> 20	> 2.68	inactive	> 3.8	> 3.8	inactive	> 3.8	> 10	> 10	> 10	> 3.8	> 3.8	inactive	> 10	> 10	2.6 (≈ 3.12 µM)	5 (≈ 6.01 µM)	5 (≈ 6.01 µM)	selectivity ratio [3]: > 2.68; selectivity ratio [15]: > 1.49; IC50 (Staphylococcus aureus [8]): 3.72 mg/L (≈ 4.47 µM); MBC (Staphylococcus aureus [8]): 20 mg/L (≈ 24 µM); MIC (Staphylococcus aureus [8]): 10 mg/L (≈ 12 µM); selectivity ratio [9]: > 2.68; selectivity ratio [16]: > 1.49; selectivity ratio [17]: > 1.49; selectivity ratio [18]: > 1.49; selectivity ratio [11]: > 2.68; selectivity ratio [12]: > 2.68; selectivity ratio [19]: > 1.49
C[C@@H]1[C@H](O)[C@@H](C)/C=C/C=C/C=C/C=C/C=C/C=C/C=C/[C@H](O[C@@H]2O[C@H](C)[C@@H](O)[C@H](N)[C@@H]2O)C[C@@H]2O[C@](O)(C[C@@H](O)C[C@@H](O)[C@H](O)CC[C@@H](O)C[C@@H](O)CC(=O)O[C@H]1C)C[C@H](O)[C@H]2C(=O)O [AMPHOTERICIN B]																			1.25 (≈ 1.35 µM)	1.25 (≈ 1.35 µM)	Activity (Cryptococcus neoformans [20]): Active; MIC (Cryptococcus neoformans [14]): 0.89 mg/L (≈ 0.963 µM)
COC(=O)[C@H](Cc1c[nH]cn1)NC(=O)[C@H](Cc1c[nH]c2ccccc12)NC(=O)[C@H](Cc1c[nH]cn1)NC(=O)OC(C)(C)C (Boc-His-Trp-His-OMe)					inactive			inactive		> 10	> 10	> 10			inactive	> 10	> 10	> 20			Activity (Cryptococcus neoformans [21]): inactive
N[C@@H](Cc1c[nH]c(-c2ccccc2)n1)C(=O)N[C@@H](Cc1c[nH]c2ccccc12)C(=O)N[C@@H](Cc1c[nH]c(-c2ccccc2)n1)C(=O)NCc1ccccc1					inactive			inactive		> 10	> 10	> 10			inactive	> 10	> 10	> 20			Activity (Cryptococcus neoformans [22]): inactive
COC(=O)[C@H](Cc1c[nH]cn1)NC(=O)[C@H](Cc1c[nH]c2ccccc12)NC(=O)[C@@H](N)Cc1c[nH]cn1 (H-His-Trp-His-OMe)					inactive	> 1	> 1	inactive	> 1	> 10	> 10	> 10	> 1	> 1	inactive	> 10	> 10	9.81 (≈ 19.9 µM)	20 (≈ 40.6 µM)	20 (≈ 40.6 µM)	
